The values that follow come from ChEMBL document CHEMBL1681775, “Design of a novel pyrrolidine scaffold utilized in the discovery of potent and selective human β3 adrenergic receptor agonists” (Bioorg Med Chem Lett, 2011).

In general, EC50 refers to the concentration at which the effect is half-maximal. As a reminder, the IC50 is the concentration needed to halve the response being measured. In general, bioavailability refers to dose-corrected exposure relative to a reference, in per cent. For orientation: half-life means how long it takes for the measured level to halve. As usually defined, the Vd is a proportionality between amount in the body and measured concentration, not a real space. The solubility is how much of the substance goes into solution per volume. In general, clearance refers to a measure of how efficiently the substance is removed, as volume per time. As a reminder, the inhibition is the percentage by which the read-out fell short of the control.

Data set [1] is described as follows: Mutagenic activity in Salmonella Typhimurium assessed as 2 fold increase of revertants at 30 to 600 ug/plate by AMES test relative to control in absence of S9 fraction. As to conditions: salmonella enterica subsp. enterica serovar typhimurium, in the assay text read “30 to 6000 ug/plate” for “30 to 600 ug/plate”. The data set is classed as toxicity. The procedure, abridged:
(§1)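 Ames microbial mutagenesis assay in bacterial strains, run with and without S-9 metabolic activation. A positive response was defined as a 2-fold or greater increase in revertants over the control.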

Data set [2] in a line: Mutagenic activity in Salmonella Typhimurium assessed as 2 fold increase of revertants at 30 to 600 ug/plate by AMES test relative to control in presence of S9 fraction. It is filed as toxicity. Conditions: salmonella enterica subsp. enterica serovar typhimurium, in the assay text read “30 to 6000 ug/plate” for “30 to 600 ug/plate”. In outline:
as §1

The target of data set [3] is Cytochrome P450 2D6 (Homo sapiens, UniProt P10635). As to the kind of experiment: Inhibition of CYP2D6. It is filed as ADME.
Sequence of Cytochrome P450 2D6 (P10635 whole entry): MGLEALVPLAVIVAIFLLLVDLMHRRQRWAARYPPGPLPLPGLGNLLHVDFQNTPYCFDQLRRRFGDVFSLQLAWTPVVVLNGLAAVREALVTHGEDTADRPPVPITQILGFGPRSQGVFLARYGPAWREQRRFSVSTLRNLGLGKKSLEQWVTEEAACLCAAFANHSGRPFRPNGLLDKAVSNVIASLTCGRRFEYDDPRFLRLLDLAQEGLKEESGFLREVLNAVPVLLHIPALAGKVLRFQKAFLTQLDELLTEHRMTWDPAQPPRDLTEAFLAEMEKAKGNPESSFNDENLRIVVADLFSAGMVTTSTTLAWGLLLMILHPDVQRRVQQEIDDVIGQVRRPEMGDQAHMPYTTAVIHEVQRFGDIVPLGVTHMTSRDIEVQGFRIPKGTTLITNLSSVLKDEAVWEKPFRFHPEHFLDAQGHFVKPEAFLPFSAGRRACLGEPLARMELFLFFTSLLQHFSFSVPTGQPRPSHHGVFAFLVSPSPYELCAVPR
Data set [4] concerns the target T1, Beta-3 adrenergic receptor (Homo sapiens, UniProt P13945). As to the kind of experiment: Agonist activity at human beta3 adrenergic receptor. It is filed as functional.
Target sequence in this assay (P13945 whole entry): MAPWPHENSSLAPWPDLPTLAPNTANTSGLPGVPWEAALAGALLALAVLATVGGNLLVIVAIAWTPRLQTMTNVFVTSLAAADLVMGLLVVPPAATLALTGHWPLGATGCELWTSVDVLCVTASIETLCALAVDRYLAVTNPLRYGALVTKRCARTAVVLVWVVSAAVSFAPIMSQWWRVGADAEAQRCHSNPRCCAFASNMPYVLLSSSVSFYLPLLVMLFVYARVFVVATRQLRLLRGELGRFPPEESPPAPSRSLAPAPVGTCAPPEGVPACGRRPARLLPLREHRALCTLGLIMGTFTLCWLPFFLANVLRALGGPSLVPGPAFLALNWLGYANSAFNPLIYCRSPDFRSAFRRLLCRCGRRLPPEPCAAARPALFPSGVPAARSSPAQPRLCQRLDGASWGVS
Data set [5] addresses T1, Beta-3 adrenergic receptor. As to the kind of experiment: Agonist activity at human beta3 adrenergic receptor relative to control. The data set is classed as functional.
Target sequence in this assay (P13945 whole entry, looked up): as the sequence (P13945 whole entry) above
In data set [6] the target is Cytochrome P450 3A4 (Homo sapiens, UniProt P08684). As to the kind of experiment: Inhibition of CYP3A4. The data set is classed as ADME.
Sequence of Cytochrome P450 3A4 (P08684 whole entry): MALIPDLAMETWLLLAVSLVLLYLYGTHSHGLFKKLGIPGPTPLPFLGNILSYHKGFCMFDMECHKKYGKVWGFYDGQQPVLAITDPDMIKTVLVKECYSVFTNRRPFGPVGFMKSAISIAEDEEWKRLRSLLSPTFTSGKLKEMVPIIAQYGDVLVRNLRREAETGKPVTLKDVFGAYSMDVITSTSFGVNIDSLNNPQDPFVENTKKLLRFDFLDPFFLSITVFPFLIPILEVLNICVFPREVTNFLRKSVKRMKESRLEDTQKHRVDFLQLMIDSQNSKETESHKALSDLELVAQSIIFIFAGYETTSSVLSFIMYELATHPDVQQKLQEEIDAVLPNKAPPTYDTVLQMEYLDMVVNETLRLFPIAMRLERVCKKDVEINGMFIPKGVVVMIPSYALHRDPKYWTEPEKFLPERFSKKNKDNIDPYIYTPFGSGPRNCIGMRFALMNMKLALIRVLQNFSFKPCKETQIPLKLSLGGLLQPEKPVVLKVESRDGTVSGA
Data set [7] has as its target T2, Beta-1 adrenergic receptor (Homo sapiens, UniProt P08588). As to the kind of experiment: Agonist activity at human beta1 adrenergic receptor. It is filed as functional.
Data set [8] addresses T3, Beta-2 adrenergic receptor (Homo sapiens, UniProt P07550). As to the kind of experiment: Agonist activity at human beta2 adrenergic receptor. The data set is classed as functional.
The nature of data set [9]: Oral bioavailability rat. The data set is classed as ADME, organism-based. As to conditions: in vivo.
In data set [10] the target is T3, Beta-2 adrenergic receptor. As to the kind of experiment: Binding affinity to human beta2 adrenergic receptor.
Data set [11] in a line: Half life in iv dosed rat. It is filed as ADME, organism-based. Conditions: in vivo.
Data set [12] is described as follows: Volume of distribution in rat. It is filed as ADME, organism-based. Conditions: in vivo.
A short description of data set [13]: Solubility of the compound at pH < 5.2. It is filed as physicochemical.
A short description of data set [14]: Oral bioavailability in rhesus monkey. As to conditions: in vivo. The data set is classed as ADME, organism-based, Macaca mulatta.
The nature of data set [15]: Mutagenic activity in Salmonella Typhimurium by AMES test in presence of S9 fraction. The data set is classed as toxicity. As to conditions: salmonella enterica subsp. enterica serovar typhimurium, in the assay text read “5-fluorouracil forward mutation assay” for “AMES test”.
Data set [16] in a line: Plasma clearance in iv dosed rhesus monkey. The data set is classed as ADME, organism-based, Macaca mulatta.
The target in data set [17] is Voltage-gated inwardly rectifying potassium channel KCNH2 (Homo sapiens, UniProt Q12809). As to the kind of experiment: Inhibition of human ERG.
Data set [18] has as its target Nav1.5 (Homo sapiens, UniProt Q14524). As to the kind of experiment: Inhibition of human Nav1.5 at 30 uM.
Data set [19] is described as follows: Metabolic stability in rhesus monkey liver microsomes assessed as compound remaining after 45 mins. It is filed as ADME, Macaca mulatta, Microsome. Conditions: read-out: Stability. Background: Microsomes from liver hold many membrane-bound enzymes, among them those of drug oxidation.
Data set [20] concerns the target T2, Beta-1 adrenergic receptor. As to the kind of experiment: Binding affinity to human beta1 adrenergic receptor.
A short description of data set [21]: Metabolic stability in human liver microsomes assessed as compound remaining after 45 mins. It is filed as ADME, Microsome. As to conditions: read-out: Stability.
In data set [22] the target is T4, Cytochrome P450 2C8 (Homo sapiens, UniProt P10632).
T4 sequence (P10632 whole entry): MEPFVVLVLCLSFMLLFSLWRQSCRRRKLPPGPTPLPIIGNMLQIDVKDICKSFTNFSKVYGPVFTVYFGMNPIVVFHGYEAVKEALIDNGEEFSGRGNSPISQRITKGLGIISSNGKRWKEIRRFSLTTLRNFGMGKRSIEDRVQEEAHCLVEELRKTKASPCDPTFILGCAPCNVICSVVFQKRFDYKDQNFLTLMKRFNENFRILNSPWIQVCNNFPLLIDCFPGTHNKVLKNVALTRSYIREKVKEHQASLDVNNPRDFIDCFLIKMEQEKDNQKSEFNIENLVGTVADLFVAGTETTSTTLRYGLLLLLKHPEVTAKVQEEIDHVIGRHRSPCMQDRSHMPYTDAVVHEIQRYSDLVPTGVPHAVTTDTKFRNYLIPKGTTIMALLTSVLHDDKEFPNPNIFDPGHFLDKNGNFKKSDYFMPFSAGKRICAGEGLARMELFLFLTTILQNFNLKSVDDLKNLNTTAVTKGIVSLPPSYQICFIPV
As to the kind of experiment: Inhibition of CYP2C8. It is filed as ADME.

Data set [23] in a line: (§2) Half life in iv dosed dog. It is filed as ADME, organism-based, Canis lupus familiaris. As to conditions: in vivo.
A short description of data set [24]: Volume of distribution in rhesus monkey. Conditions: in vivo. It is filed as ADME, organism-based, Macaca mulatta.
A short description of data set [25]: Oral bioavailability in dog. The data set is classed as ADME, organism-based, Canis lupus familiaris. Conditions: in vivo.
A short description of data set [26]: Half life in iv dosed rhesus monkey. The data set is classed as ADME, organism-based, Macaca mulatta. As to conditions: in vivo.
The nature of data set [27]: Metabolic stability in dog liver microsomes assessed as compound remaining after 45 mins. The data set is classed as ADME, Canis lupus familiaris, Microsome. Conditions: read-out: Stability.
The nature of data set [28]: Plasma clearance in iv dosed dog. The data set is classed as ADME, organism-based, Canis lupus familiaris.
The nature of data set [29]: Metabolic stability in rat liver microsomes assessed as compound remaining after 45 mins. It is filed as ADME, Microsome. Conditions: read-out: Stability.
Data set [30] can be described thus: Solubility of the compound at pH 7.4. The data set is classed as physicochemical. Conditions: buffer.
The target of data set [31] is Cytochrome P450 2C9 (Homo sapiens, UniProt P11712). As to the kind of experiment: Inhibition of CYP2C9. It is filed as ADME.
Sequence of Cytochrome P450 2C9 (P11712 whole entry): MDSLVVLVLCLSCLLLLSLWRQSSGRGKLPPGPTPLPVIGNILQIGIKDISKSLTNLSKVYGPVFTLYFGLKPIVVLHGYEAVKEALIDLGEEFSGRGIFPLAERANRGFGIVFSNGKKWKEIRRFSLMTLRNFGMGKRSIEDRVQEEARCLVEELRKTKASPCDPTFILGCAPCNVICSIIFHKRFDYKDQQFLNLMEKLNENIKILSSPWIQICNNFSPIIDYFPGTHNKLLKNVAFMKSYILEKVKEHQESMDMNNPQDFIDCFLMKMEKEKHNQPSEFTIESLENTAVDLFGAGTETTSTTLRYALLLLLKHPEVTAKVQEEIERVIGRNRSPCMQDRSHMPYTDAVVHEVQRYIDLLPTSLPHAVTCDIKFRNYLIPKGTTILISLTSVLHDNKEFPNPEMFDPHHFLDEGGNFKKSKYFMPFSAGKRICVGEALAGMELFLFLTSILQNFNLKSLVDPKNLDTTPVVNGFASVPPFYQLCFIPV
A short description of data set [32]: Volume of distribution in dog. The data set is classed as ADME, organism-based, Canis lupus familiaris. Conditions: in vivo.
Data set [33] is filed under the species Homo sapiens. As to the kind of experiment: Selectivity ratio of human beta3 adrenergic receptor to human beta1 adrenergic receptor.
For data set [34], the species on record is Homo sapiens. As to the kind of experiment: Selectivity ratio of human beta3 adrenergic receptor to human beta2 adrenergic receptor.
Data set [35] deals with Canis familiaris. The data set is described as §2. The data set is classed as ADME, organism-based, Canis lupus familiaris. As to conditions: in vivo.

Values after ≈ are worked out from the molar mass of the structure shown.

T3 sequence (P07550 whole entry): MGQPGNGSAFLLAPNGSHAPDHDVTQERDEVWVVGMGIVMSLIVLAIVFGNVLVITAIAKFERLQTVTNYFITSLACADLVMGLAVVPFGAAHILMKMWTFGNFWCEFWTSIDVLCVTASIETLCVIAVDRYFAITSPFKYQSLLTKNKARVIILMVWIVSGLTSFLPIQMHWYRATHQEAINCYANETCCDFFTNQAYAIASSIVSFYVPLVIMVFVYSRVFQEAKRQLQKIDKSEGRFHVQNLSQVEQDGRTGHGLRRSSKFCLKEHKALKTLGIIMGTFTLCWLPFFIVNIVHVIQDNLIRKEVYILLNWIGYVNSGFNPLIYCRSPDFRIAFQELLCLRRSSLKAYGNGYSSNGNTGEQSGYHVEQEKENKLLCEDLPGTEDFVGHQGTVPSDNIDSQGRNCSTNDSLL
T2 sequence (P08588 whole entry): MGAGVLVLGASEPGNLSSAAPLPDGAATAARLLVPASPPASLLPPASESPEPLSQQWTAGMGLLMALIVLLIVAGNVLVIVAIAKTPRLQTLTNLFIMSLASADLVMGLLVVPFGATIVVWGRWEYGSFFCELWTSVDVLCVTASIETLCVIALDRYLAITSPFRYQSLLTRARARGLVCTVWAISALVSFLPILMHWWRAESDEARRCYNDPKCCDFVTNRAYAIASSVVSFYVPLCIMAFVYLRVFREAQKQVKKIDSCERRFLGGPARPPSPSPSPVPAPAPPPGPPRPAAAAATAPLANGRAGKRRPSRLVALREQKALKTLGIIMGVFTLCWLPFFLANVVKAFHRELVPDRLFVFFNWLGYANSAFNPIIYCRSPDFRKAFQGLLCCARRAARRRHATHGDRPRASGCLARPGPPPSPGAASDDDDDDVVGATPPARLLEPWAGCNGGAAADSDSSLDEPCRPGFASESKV
Sequence of Nav1.5 (Q14524 whole entry): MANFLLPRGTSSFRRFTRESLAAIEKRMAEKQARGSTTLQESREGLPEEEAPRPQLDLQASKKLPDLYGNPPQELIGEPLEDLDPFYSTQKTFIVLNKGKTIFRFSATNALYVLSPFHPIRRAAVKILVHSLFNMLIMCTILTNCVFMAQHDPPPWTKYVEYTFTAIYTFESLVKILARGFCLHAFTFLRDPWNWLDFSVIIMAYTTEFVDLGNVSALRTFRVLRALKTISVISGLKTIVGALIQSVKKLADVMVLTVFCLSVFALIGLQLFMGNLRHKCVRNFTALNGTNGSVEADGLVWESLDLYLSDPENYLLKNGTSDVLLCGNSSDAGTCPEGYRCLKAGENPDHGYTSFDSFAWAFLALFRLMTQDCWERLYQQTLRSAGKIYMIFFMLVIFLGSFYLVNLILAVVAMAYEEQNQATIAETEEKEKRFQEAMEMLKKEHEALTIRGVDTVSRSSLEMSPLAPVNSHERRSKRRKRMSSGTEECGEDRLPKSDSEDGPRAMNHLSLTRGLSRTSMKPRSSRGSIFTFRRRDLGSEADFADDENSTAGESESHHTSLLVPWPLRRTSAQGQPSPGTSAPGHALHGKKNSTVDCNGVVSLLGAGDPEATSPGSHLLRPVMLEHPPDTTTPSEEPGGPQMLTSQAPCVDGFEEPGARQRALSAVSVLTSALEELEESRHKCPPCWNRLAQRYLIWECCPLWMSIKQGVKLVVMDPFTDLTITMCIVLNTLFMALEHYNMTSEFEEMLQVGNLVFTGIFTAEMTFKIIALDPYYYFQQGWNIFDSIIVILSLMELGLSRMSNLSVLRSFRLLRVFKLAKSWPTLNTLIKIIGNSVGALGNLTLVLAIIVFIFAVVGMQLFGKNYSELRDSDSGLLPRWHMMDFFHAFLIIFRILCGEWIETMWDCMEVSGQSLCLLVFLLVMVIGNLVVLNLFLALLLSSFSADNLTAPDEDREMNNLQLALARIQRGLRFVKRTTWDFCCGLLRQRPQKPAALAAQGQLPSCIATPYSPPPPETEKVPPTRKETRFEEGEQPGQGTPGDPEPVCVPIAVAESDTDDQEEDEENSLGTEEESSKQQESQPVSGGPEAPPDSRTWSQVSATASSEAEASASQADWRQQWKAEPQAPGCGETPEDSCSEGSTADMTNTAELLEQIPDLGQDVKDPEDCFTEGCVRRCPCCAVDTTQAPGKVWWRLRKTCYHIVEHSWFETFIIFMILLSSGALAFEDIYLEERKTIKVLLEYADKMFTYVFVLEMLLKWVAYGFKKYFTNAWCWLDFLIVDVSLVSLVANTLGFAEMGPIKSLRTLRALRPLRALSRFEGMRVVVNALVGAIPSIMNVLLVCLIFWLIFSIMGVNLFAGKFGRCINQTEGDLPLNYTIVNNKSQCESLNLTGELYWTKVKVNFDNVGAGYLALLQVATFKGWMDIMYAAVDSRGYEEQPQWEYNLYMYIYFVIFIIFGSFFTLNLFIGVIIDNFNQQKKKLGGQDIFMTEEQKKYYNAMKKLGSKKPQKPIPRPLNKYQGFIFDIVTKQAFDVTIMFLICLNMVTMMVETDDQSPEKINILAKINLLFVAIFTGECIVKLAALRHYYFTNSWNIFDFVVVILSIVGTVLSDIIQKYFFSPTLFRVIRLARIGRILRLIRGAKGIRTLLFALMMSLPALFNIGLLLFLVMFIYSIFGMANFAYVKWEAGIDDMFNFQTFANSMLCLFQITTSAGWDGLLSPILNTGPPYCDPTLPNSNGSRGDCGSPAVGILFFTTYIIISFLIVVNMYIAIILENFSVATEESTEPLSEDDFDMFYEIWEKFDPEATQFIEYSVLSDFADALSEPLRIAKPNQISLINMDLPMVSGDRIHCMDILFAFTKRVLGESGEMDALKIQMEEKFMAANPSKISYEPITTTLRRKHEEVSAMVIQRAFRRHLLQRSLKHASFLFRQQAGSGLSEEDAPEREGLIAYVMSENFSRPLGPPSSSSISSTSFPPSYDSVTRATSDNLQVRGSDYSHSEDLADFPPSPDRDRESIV

In the case of `Nc1ccc(C[C@@H]2CC[C@H]([C@H](O)c3ccccc3)N2)cc1`, the Activity result in data set [1] and in data set [2] was “Non-toxic” each time.

Turning to `O=S(=O)(Nc1ccc(C[C@H]2CC[C@H]([C@H](O)c3ccccc3)N2)cc1)c1ccc(-c2nc(-c3ccc(C(F)(F)F)cc3)cs2)cc1`, the INH in data set [3] and in data set [6] was > 50 µM throughout. The concentration giving a half-maximal response (EC50) in data set [4] (read-out: EC50) was 83 nM. Besides, the Activity in data set [5] turned out to be 76%. Also, the IC50 in data set [7] was 242 nM; in [8], 297 nM.

`O=S(=O)(Nc1ccc(CC2CC[C@H]([C@@H](O)c3ccccc3)N2)cc1)c1ccc(-c2nc(-c3ccc(C(F)(F)F)cc3)cs2)cc1` (mixture of isomers): the EC50 in data set [4] (read-out: EC50) was 1310 nM. In addition, in [5], the Activity was determined as 104%. The half-inhibitory concentration (IC50) was 1520 nM in data set [7] and 2790 nM in data set [8].

As to `O=S(=O)(Nc1ccc(CC2CC[C@@H]([C@@H](O)c3ccccc3)N2)cc1)c1ccc(-c2nc(-c3ccc(C(F)(F)F)cc3)cs2)cc1` (mixture of isomers), the EC50 in [4] (read-out: EC50) amounted to 2030 nM. The same compound gave an Activity in [5] of 89%. Besides, the half-inhibitory concentration (IC50) in [7] stood at 1780 nM; in data set [8], 3530 nM.

For the compound `Nc1nc(CC(=O)Nc2ccc(C[C@@H]3CC[C@H]([C@H](O)c4ccccc4)N3)cc2)cs1`, the results for the bioavailability in data set [9], in data set [14] and in data set [25] were 12%, 14% and 18%, respectively. Moreover, the IC50 was > 20000 nM in data set [10]; 11200 nM in [17]; > 20000 nM in data set [20]; > 20000 nM in [7]; > 20000 nM in data set [8]. Moreover, the INH in data set [3] is 2.2 µM; in [22], > 100 µM; in data set [6], > 100 µM; in [31], > 100 µM. For the same compound, the half-life is 7.7 h in data set [11], 8.3 h in data set [23] and 9.9 h in data set [26]. Besides, the Vd is 5.8 L/kg in data set [12], 26.4 L/kg in data set [24] and 14 L/kg in data set [32]. Also, the solubility in [13] was > 1800 µg/mL; in [30], 1300 µg/mL (≈ 3.08 mM). Further, the EC50 in [4] (read-out: EC50) came out at 0.98 nM. In addition, the Activity result is “Non-toxic” in data set [15] and 99% in data set [5]. Moreover, the clearance came to 43.4 mL/min/kg in data set [16] and 23 mL/min/kg in data set [28]. The inhibition at 30 µM in data set [18] stood at 26%. Further, the remaining at 0.75 h in data set [19] is 77%; in data set [21], 40%; in data set [27] it was 23%; in data set [29], 13%.

Consider `O=S(=O)(Nc1ccc(CCNC[C@H](O)c2cccnc2)cc1)c1ccc(-c2nc(-c3ccc(C(F)(F)F)cc3)cs2)cc1`, for which the half-life in [11] is 8.1 h. In addition, the distribution volume (Vd) in data set [12] turned out to be 23 L/kg; in data set [24], 6.2 L/kg; in data set [32], 12 L/kg. In addition, the Selectivity ratio in data set [33] and in data set [34] was 1000 in each case. The compound further gave a t1/2 in data set [35] of 14 h.

As to `O=S(=O)(Nc1ccc(CCNC[C@H](O)c2ccccc2)cc1)c1ccc(-c2nc(-c3ccc(C(F)(F)F)cc3)cs2)cc1`, the EC50 in data set [4] (read-out: EC50) stood at 11 nM. For the same compound, the Activity in [5] was found to be 95%. Further, the IC50 is 1040 nM in data set [7] and 780 nM in data set [8].

As for `O=S(=O)(Nc1ccc(CC2CC[C@@H]([C@H](O)c3ccccc3)N2)cc1)c1ccc(-c2nc(-c3ccc(C(F)(F)F)cc3)cs2)cc1` (mixture of isomers), the EC50 in data set [4] (read-out: EC50) was 81 nM. This compound also came in with an Activity in [5] of 104%. In addition, the IC50 in [7] was determined as 2150 nM; in [8] it was 3530 nM.

As for `O=S(=O)(Nc1ccc(CC2CC[C@H]([C@H](O)c3ccccc3)N2)cc1)c1ccc(-c2nc(-c3ccc(C(F)(F)F)cc3)cs2)cc1` (mixture of isomers), the EC50 in data set [4] (read-out: EC50) turned out to be 15 nM. Besides, the Activity in [5] was 101%. In addition, the half-inhibitory concentration (IC50) in data set [7] turned out to be 2930 nM; in data set [8], 2180 nM.

Consider `CC(Cc1ccc(NS(=O)(=O)c2ccc(-c3nc(-c4ccc(C(F)(F)F)cc4)cs3)cc2)cc1)NC(C)[C@H](O)c1ccccc1` (mixture of isomers), for which the EC50 entry in data set [4] is “Not Active”.

Regarding `O=S(=O)(Nc1ccc(C[C@@H]2CC[C@H]([C@H](O)c3ccccc3)N2)cc1)c1ccc(-c2nc(-c3ccc(C(F)(F)F)cc3)cs2)cc1`, the INH in data set [3] and in data set [6] was > 50 µM in each case. Further, the EC50 in data set [4] (read-out: EC50) stood at 4.1 nM. For the same compound, the Activity in [5] was found to be 95%. The IC50 in [7] is 2190 nM; in data set [8], 2510 nM.
